Laboratory results taken from ChEMBL document CHEMBL1155564, “New antimicrobial flavanones from Physena madagascariensis” (2000).

What was measured:
Assay type in all cases: functional
Details in all cases: read-out: MEC
Escherichia coli = assay: Antimicrobial activity against Escherichia coli after 16 hrs by microtiter plate assay
In short: (§1)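 Broth microdilution in YPAD medium (1% yeast extract, 2% peptone, 2% dextrose, 40 μg/mL adenine). Wells were scored visually after 16 h. Clear wells were plated on YPAD agar for 16 h at room temperature; regrowth meant bacteriostatic, none meant bactericidal.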

Listeria monocytogenes = assay: Antimicrobial activity against Listeria monocytogenes after 16 hrs by microtiter plate assay; in short: as §1
[1] = system: Staphylococcus epidermidis; assay: Antimicrobial activity against Staphylococcus epidermidis after 16 hrs by microtiter plate assay; in short: as §1
Klebsiella aerogenes = assay: Antimicrobial activity against Enterobacter aerogenes after 16 hrs by microtiter plate assay; in short: as §1
Enterococcus = assay: Antimicrobial activity against Enterococcus after 16 hrs by microtiter plate assay; in short: as §1
Shigella sonnei = assay: Antimicrobial activity against Shigella sonnei after 16 hrs by microtiter plate assay by microtiter plate assay; in short: as §1
Staphylococcus aureus = assay: Antimicrobial activity against Staphylococcus aureus after 16 hrs by microtiter plate assay; in short: as §1
Salmonella enterica = assay: Antimicrobial activity against Salmonella enterica after 16 hrs by microtiter plate assay; in short: as §1

Row | SMILES | minimal effective concentration (Escherichia coli) [µg/mL] | minimal effective concentration (Listeria monocytogenes) [µg/mL] | minimal effective concentration [1] [µg/mL] | minimal effective concentration (Klebsiella aerogenes) [µg/mL] | minimal effective concentration (Enterococcus) [µg/mL] | minimal effective concentration (Shigella sonnei) [µg/mL] | minimal effective concentration (Staphylococcus aureus) [µg/mL] | minimal effective concentration (Salmonella enterica) [µg/mL]
1 | C=C(C)CC[C@H](Cc1c(O)cc(O)c2c1O[C@H](c1ccc(O)cc1)CC2=O)C(=C)C [REMANGIFLAVANONE A] | 125 | 125 | 1.8 | 125 | 7.5 | 125 | 3.75 | 125
2 | C=C(C)CC[C@H](Cc1c(O)cc(O)c2c1O[C@H](c1ccc(O)cc1O)CC2=O)C(=C)C [REMANGIFLAVANONE B] | 125 | 1.8 | 1.8 | 125 | 7.5 | 125 | 1.8 | 125
